Assay results reported in paper PMC6130797 (ACS Omega, 2018).
Several values for one entry are separate records, joined by “and”; a condition that tells them apart may be missing. Equal entries are not always repeated. Entries after “also recorded” stand apart in the source; their conditions may differ. Where two headings read alike, the source gives them in different places.

Key:
[1] = molecular target: T1, hH2R (Homo sapiens, UniProt P25021); test: [35S]GTPγS binding assay, Sf9 cell membranes; format: biochemical
[2] = molecular target: T2, hH4R (Homo sapiens, UniProt Q9H3N8); test: [35S]GTPγS binding assay, Sf9 cell membranes; format: biochemical
[3] = molecular target: T3, gpH2R (Cavia porcellus, UniProt P47747); test: biochemical; format: biochemical, guinea pig
Target sequence in this assay (P47747 whole entry): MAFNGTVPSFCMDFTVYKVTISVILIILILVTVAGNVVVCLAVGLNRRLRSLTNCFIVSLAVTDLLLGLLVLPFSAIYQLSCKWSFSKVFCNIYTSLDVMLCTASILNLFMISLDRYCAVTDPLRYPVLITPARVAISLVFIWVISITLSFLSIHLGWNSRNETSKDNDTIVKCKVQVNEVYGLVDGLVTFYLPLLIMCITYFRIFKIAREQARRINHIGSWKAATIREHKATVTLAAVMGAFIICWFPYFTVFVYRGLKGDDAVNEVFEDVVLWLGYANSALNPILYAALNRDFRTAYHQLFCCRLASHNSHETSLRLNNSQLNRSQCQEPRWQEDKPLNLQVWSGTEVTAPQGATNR
Target sequence in this assay (P63092 1-380 isoform P63092-2 partner): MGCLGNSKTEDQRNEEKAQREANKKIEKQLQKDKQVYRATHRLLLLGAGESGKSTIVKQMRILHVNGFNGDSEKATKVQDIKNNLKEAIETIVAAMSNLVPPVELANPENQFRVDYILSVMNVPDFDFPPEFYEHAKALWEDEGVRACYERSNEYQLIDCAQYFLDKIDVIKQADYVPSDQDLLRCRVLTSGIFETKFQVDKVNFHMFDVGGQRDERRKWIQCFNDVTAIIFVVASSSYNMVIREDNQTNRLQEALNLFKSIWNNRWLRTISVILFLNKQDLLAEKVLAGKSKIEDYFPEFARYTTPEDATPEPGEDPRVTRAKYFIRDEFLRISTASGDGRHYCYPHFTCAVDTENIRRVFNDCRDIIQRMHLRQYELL

[4] = molecular target: rH2R (Rattus norvegicus, UniProt P25102); test: [35S]GTPγS binding assay, Sf9 cell membranes; format: biochemical
[5] = molecular target: T3, gpH2R; set-up: species or system guinea pig
Target sequence in this assay (P47747 whole entry): as the sequence (P47747 whole entry) above

[6] = molecular target: hH1R (Homo sapiens, UniProt P35367); test: biochemical; format: binding
[7] = molecular target: T1, hH2R; format: binding; settings: for difference in pKi (H2R) over pKi (H1,3,4R): hH2R selectivity from radioligand binding
[8] = molecular target: T4, hH3R (Homo sapiens, UniProt Q9Y5N1); test: Radioligand competition binding with [3H]Nα-methylhistamine, Sf9 cell membranes
[9] = molecular target: T2, hH4R; test: Radioligand competition binding with [3H]histamine, Sf9 cell membranes
[10] = molecular target: T4, hH3R; test: [35S]GTPγS binding assay, Sf9 cell membranes; format: biochemical
[11] = molecular target: gpH1R (Cavia porcellus, UniProt P31389); test: Histamine H1 receptor assay on isolated guinea pig ileum
[12] = Chemical stability in binding buffer, RP-HPLC analysis; format: physicochemical; settings: binding buffer pH 7.4, 100 μM, room temperature, 12 months
In short: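 Test compounds (dimeric bisalkylguanidines) were held at 100 μM in binding buffer (12.5 mM MgCl2, 1 mM EDTA, 75 mM Tris/HCl, pH 7.4) at room temperature for 12 months.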

[13] = maximal response relative to histamine (Emax = 1.00)
[14] = guinea pig right atrium, relative to maximal increase in heart rate induced by histamine (Emax = 1.00)
[15] = hH2R pKi, [3H]tiotidine (Kd […], c = 10 nM), mean ± SEM
[16] = hH3R pKi, [3H]Nα-methylhistamine (Kd 8.6 nM, c = 3 nM), mean ± SEM

Chain of gpH1R (P31389 whole entry): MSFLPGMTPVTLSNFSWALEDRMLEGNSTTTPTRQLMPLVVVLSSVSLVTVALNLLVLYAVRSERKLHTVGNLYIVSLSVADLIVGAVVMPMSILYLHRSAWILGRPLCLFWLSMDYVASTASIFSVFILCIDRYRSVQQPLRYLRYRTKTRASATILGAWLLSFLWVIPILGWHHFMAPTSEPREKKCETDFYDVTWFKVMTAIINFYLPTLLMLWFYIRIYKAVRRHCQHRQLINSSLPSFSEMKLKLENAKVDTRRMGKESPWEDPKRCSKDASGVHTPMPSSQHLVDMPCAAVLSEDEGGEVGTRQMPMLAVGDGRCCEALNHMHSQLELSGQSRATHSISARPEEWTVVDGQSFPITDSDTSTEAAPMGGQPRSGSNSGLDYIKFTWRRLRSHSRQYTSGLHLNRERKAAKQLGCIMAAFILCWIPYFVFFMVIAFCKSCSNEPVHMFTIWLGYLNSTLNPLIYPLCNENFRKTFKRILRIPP
Chain of rH2R (P25102 whole entry): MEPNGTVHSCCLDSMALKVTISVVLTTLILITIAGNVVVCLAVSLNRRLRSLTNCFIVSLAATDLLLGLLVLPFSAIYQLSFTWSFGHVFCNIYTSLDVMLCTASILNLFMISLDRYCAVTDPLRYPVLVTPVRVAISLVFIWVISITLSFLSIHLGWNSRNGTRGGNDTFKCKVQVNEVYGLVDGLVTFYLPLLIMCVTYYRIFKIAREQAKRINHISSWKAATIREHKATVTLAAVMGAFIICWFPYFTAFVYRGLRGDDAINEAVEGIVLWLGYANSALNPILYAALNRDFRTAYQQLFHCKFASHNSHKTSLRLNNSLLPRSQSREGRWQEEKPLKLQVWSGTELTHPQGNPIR
Chain of rH2R (P63092 1-380 isoform P63092-2 partner): as the sequence (P63092 1-380 isoform P63092-2 partner) above
Chain of hH1R (P35367 whole entry): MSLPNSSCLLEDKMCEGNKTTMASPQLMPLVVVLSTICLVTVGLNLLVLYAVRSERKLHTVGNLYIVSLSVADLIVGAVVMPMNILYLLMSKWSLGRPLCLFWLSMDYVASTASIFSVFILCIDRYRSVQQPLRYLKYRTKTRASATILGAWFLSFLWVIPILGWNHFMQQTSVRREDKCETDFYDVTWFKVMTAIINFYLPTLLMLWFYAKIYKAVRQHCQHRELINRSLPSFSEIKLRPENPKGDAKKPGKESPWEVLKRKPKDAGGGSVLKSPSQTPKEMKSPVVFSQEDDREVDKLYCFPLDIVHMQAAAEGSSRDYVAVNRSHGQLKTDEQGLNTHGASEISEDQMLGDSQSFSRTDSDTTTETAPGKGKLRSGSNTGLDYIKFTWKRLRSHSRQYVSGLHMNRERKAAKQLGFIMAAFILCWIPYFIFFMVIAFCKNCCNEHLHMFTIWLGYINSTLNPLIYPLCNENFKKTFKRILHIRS
T1 sequence (P25021 whole entry): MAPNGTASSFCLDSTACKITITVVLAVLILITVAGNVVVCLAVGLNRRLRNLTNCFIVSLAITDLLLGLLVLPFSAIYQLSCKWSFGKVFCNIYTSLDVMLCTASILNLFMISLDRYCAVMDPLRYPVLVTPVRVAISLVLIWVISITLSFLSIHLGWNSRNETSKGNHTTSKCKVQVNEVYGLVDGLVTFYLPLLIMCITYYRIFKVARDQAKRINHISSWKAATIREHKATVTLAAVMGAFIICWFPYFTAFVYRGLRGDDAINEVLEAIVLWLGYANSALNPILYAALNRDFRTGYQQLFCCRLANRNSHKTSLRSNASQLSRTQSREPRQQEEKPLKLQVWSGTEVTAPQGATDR
T1 sequence (P63092 1-380 isoform P63092-2 partner): as the sequence (P63092 1-380 isoform P63092-2 partner) above
T4 sequence (Q9Y5N1 whole entry): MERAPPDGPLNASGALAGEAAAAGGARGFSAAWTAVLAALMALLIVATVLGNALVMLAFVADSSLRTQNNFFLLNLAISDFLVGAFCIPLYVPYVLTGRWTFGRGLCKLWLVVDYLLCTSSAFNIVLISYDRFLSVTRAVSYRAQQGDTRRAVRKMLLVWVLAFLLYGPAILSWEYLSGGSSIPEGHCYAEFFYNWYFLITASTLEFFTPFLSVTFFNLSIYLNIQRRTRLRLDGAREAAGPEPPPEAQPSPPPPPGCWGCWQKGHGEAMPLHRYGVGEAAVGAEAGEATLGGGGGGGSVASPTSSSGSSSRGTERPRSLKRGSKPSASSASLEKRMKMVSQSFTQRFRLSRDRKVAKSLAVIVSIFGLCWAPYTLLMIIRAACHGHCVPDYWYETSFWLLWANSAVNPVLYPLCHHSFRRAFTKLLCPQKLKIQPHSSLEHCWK

Structure (SMILES)	EC50 [4]	Ki ([6]; hH1R pKi)	Ki [7, 15]	Ki [8, 16]	Ki ([9]; hH4R pKi)	EC50 [1]	hH2R Emax [1]	Kb [10]	hH3R Emax [10]	Kb [2]	hH4R Emax [2]	Kb [11]	EC50 [5]	gpH2R Emax [5]	further results
NCCc1c[nH]cn1 [Compound 1, histamine, reference compound]	1.07 µM														hH2R Emax [1, 13]: 1.00; hH4R Emax [2, 13]: 1.00; gpH2R Emax [3, 13]: 1.00; rH2R Emax [4, 13]: 1.00; gpH2R Emax [5, 14]: 1.00
Cc1nc(N)sc1CCCNC(=N)NCCCCCCCCNC(=N)NCCCc1sc(N)nc1C [Compound 58, 1,1′-(Octane-1,8-diyl)bis{3-[3-(2-amino-4-methylthiazol-5-yl)propyl]guanidine}]	0.148 µM	> 3.16 µM	0.0468 µM			0.245 µM	0.33 ± 0.03		0		0			0.78 ± 0.01	Ki ([6]; Ki hH1R, bound stated): > 1 µM; Ki ([7]; Ki hH2R, bound stated): < 0.1 µM; difference in pKi (H2R) over pKi (H1,3,4R) [7]: at least 1.5 log units; Ki ([8]; Ki hH3R, bound stated): > 1 µM; Ki ([9]; Ki hH4R, bound stated): > 1 µM; EC50 [3]: 0.0525 µM; gpH2R Emax [3]: 0.97 ± 0.06; rH2R Emax [4]: 0.70 ± 0.04; chemical stability [12]: excellent chemical stabilities; also recorded: no decomposition
N=C(NCCCCCCCCNC(=N)NCCCc1cnc(N)s1)NCCCc1cnc(N)s1 [Compound 59]		> 10 µM	0.234 µM	11 µM	52.5 µM	0.295 µM	0.40 ± 0.05	89.1 µM	0	263 µM	0	0.832 µM	0.0204 µM	0.94 ± 0.03	difference in pKi (H2R) over pKi (H1,3,4R) [7]: at least 1.5 log units
Cc1nc(N)sc1CCCNC(=N)NCCCCCCCCNC(=N)NCCCc1cnc(N)s1 [Compound 63, 1-[3-(2-Amino-4-methylthiazol-5-yl)propyl]-3-{8-[3-(3-(2-aminothiazol-5-yl)propyl)guanidino]octyl}guanidine]	0.141 µM	> 3.16 µM	0.123 µM	3.98 µM	7.24 µM	0.251 µM	0.47 ± 0.03	21.4 µM	0	186 µM	0	1 µM	0.00275 µM	0.88 ± 0.03	difference in pKi (H2R) over pKi (H1,3,4R) [7]: at least 1.5 log units; EC50 [3]: 0.0468 µM; gpH2R Emax [3]: 1.02 and 1.02 ± 0.04; rH2R Emax [4]: 0.87 ± 0.02; Emax [5]: 88%; potency relative to histamine ([5]; gpH2R, atrium): 250 times
CCCCCCCCNC(=N)NCCCc1c[nH]cn1 [Compound 136]		> 3.16 µM	0.11 µM	0.107 µM	0.126 µM	0.138 µM	0.48 ± 0.02		–0.53 ± 0.03	209 µM	0	0.794 µM	0.195 µM	1.13 ± 0.07	EC50 [10]: 0.0288 µM; quality of action at hH3R ([10]; [35S]GTPγS binding assay): inverse agonistic activity
CCCCCCCCCCCCNC(=N)NCCCc1sc(N)nc1C [Compound 139]		> 3.16 µM	0.468 µM	2.04 µM	5.62 µM	6.92 µM		4.27 µM	0		–0.97 ± 0.01	0.437 µM	0.269 µM	0.60 ± 0.02	EC50 [2]: 13.8 µM; quality of action at hH4R ([2]; [35S]GTPγS binding assay): inverse agonistic activity
CCCCCCCCCCCCNC(=N)NCCCc1cnc(N)s1 [Compound 140]		> 3.16 µM	0.269 µM	14.1 µM	11.2 µM							0.372 µM	0.562 µM	0.70 ± 0.01	
CCCCCCCCCCCCNC(=N)NCCCn1ccnc1 [Compound 141]		> 3.16 µM	1.26 µM	6.46 µM	12.9 µM							0.372 µM		0	gpH2R pEC50 [5]: not active
c1nc(CCCNC2=NCCCN2)c[nH]1 [Compound 145, N-[3-(1H-imidazol-4-yl)propyl]-1,4,5,6-tetrahydropyrimidin-2-amine]		> 10 µM	3.16 µM		0.038 µM							5.75 µM	1.51 µM		Ki ([8]; hH3R pKi): 0.186 µM; gpH2R Emax [5, 14]: 1.00 ± 0.03

Continued, in another order:

EC50 [4]	Ki ([6]; hH1R pKi)	Ki [7, 15]	Ki [8, 16]	Ki ([9]; hH4R pKi)	EC50 [1]	hH2R Emax [1]	Kb [10]	hH3R Emax [10]	Kb [2]	hH4R Emax [2]	Kb [11]	EC50 [5]	gpH2R Emax [5]	Structure (SMILES)	further results
0.0661 µM	3.16 µM	0.0891 µM	0.0302 µM	0.0871 µM	0.166 µM	0.50 ± 0.03	0.135 µM	0	407 µM	0	1.7 µM	0.0105 µM	0.91 and 0.91 ± 0.05	N=C(NCCCCCCCCNC(=N)NCCCc1c[nH]cn1)NCCCc1c[nH]cn1 [Compound 5, 1,1′-(Octane-1,8-diyl)bis{3-[3-(1H-imidazol-4-yl)propyl]guanidine}]	Ki ([6]; Ki hH1R, bound stated): > 1 µM; Ki ([7]; Ki hH2R, bound stated): < 0.1 µM; Ki ([8]; Ki hH3R, bound stated): < 0.1 µM; Ki ([9]; Ki hH4R, bound stated): < 0.1 µM; EC50 [3]: 0.0251 µM; gpH2R Emax [3]: 0.95 and 0.95 ± 0.05; rH2R Emax [4]: 0.80 ± 0.01
0.0245 µM	0.355 µM	0.0389 µM	0.0162 µM	0.02 µM	0.0537 µM	0.52 ± 0.03	0.0468 µM	0	324 µM	0	0.123 µM	0.00776 µM	0.63 and 0.63 ± 0.03	N=C(NCCCCCCCCCCCCNC(=N)NCCCc1c[nH]cn1)NCCCc1c[nH]cn1 [Compound 57, 1,1′-(Dodecane-1,12-diyl)bis{3-[3-(1H-imidazol-4-yl)propyl]guanidine}]	EC50 [3]: 0.0295 µM; gpH2R Emax [3]: 0.89 ± 0.07; rH2R Emax [4]: 0.80 and 0.80 ± 0.03; gpH1R pA2 ([11]; guinea pig ileum, antagonism of histamine-induced contraction): 6.91; chemical stability [12]: excellent chemical stabilities; also recorded: no decomposition
	> 1 µM	0.117 µM	0.0324 µM	0.0741 µM	0.589 µM	0.54 ± 0.05	0.0661 µM	0	204 µM	0	1.41 µM	0.0102 µM	0.91 ± 0.03	Cc1nc(N)sc1CCCNC(=N)NCCCCCCCCNC(=N)NCCCc1c[nH]cn1 [Compound 61]	
	> 1 µM	0.0537 µM	0.0372 µM	0.107 µM	0.309 µM	0.45 ± 0.04	0.0813 µM	0	372 µM	0	0.977 µM	0.00562 µM	1.02 ± 0.06	N=C(NCCCCCCCCNC(=N)NCCCc1cnc(N)s1)NCCCc1c[nH]cn1 [Compound 62]	
	2.95 µM	0.603 µM	0.0295 µM	0.0126 µM							0.195 µM	0.234 µM	0.91 and 0.91 ± 0.03	CCCCCCCCCCCCNC(=N)NCCCc1c[nH]cn1 [Compound 138]	
